Assays:
[1] = molecular target: T1, Indoleamine 2,3-dioxygenase 1 (Homo sapiens, UniProt P14902); assay: Inhibition of recombinant human N-terminus IDO1 expressed in Escherichia coli assessed as residual activity at -6.9 log[compound]/M using L-tryptophan as substrate measured after 180 mins by UV absorbance based assay relative to control
How it was run: (§1)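 E. coli-expressed, Ni affinity-purified human N-terminal IDO1 at 40 nmol/L with 900 μmol/L tryptophan, coupled reaction components, 0.5% DMSO final, room temperature, 180 min; N-formylkynurenine read at 321 nm. Duplicates per concentration; % activity relative to no-inhibitor control, fitted by sigmoidal dose-response nonlinear regression; IC50 at half-maximal activity.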
Target sequence in this assay (P14902 whole entry, looked up): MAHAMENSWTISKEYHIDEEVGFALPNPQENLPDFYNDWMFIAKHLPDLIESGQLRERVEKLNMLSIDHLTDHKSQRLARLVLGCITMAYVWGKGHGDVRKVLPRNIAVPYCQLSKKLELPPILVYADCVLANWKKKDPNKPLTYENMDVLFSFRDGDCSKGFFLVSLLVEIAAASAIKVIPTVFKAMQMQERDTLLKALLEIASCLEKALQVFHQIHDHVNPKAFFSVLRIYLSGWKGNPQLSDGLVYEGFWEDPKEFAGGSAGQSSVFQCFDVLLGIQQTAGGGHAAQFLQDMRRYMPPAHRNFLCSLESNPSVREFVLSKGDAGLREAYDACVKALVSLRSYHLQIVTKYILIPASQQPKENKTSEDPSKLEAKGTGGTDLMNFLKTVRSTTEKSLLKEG

[2] = molecular target: T1, Indoleamine 2,3-dioxygenase 1; assay: Inhibition of recombinant human N-terminus IDO1 expressed in Escherichia coli assessed as residual activity at -7.3 log[compound]/M using L-tryptophan as substrate measured after 180 mins by UV absorbance based assay relative to control; how it was run: as §1
Target sequence in this assay (P14902 whole entry, looked up): as above

[3] = molecular target: T1, Indoleamine 2,3-dioxygenase 1; assay: Inhibition of recombinant human N-terminus IDO1 expressed in Escherichia coli assessed as N-formylkynurenine formation at 10 uM using L-tryptophan as substrate measured after 180 mins by UV absorbance based assay
How it was run: (§2)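 Human N-terminal IDO1 expressed in E. coli, Ni affinity-purified; 40 nmol/L enzyme with 900 μmol/L tryptophan plus coupled reaction components in IDO1 assay buffer, 0.5% DMSO final, room temperature, 180 min. N-formylkynurenine read by UV absorbance at 321 nm. Blank lacks enzyme; positive control lacks inhibitor.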
Target sequence in this assay (P14902 whole entry, looked up): as above

[4] = molecular target: T1, Indoleamine 2,3-dioxygenase 1; assay: Inhibition of recombinant human N-terminus IDO1 expressed in Escherichia coli assessed as residual activity at -4.5 log[compound]/M using L-tryptophan as substrate measured after 180 mins by UV absorbance based assay relative to control; how it was run: as §1
Target sequence in this assay (P14902 whole entry, looked up): as above

[5] = molecular target: T1, Indoleamine 2,3-dioxygenase 1; assay: Inhibition of recombinant human N-terminus IDO1 expressed in Escherichia coli assessed as residual activity at -5 log[compound]/M using L-tryptophan as substrate measured after 180 mins by UV absorbance based assay relative to control; how it was run: as §1
Target sequence in this assay (P14902 whole entry, looked up): as above

[6] = molecular target: T1, Indoleamine 2,3-dioxygenase 1; assay: Inhibition of recombinant human N-terminus IDO1 expressed in Escherichia coli assessed as residual activity at -5.9 log[compound]/M using L-tryptophan as substrate measured after 180 mins by UV absorbance based assay relative to control; how it was run: as §1
Target sequence in this assay (P14902 whole entry, looked up): as above

[7] = molecular target: T1, Indoleamine 2,3-dioxygenase 1; assay: Inhibition of recombinant human N-terminus IDO1 expressed in Escherichia coli assessed as residual activity at -5.4 log[compound]/M using L-tryptophan as substrate measured after 180 mins by UV absorbance based assay relative to control; how it was run: as §1
[8] = molecular target: T1, Indoleamine 2,3-dioxygenase 1; assay: Inhibition of recombinant human N-terminus IDO1 expressed in Escherichia coli assessed as residual activity at -7.8 log[compound]/M using L-tryptophan as substrate measured after 180 mins by UV absorbance based assay relative to control; how it was run: as §1
[9] = molecular target: T1, Indoleamine 2,3-dioxygenase 1; assay: Inhibition of recombinant human N-terminus IDO1 expressed in Escherichia coli assessed as residual activity at -8.3 log[compound]/M using L-tryptophan as substrate measured after 180 mins by UV absorbance based assay relative to control; how it was run: as §1
[10] = molecular target: T1, Indoleamine 2,3-dioxygenase 1; assay: Inhibition of recombinant human N-terminus IDO1 expressed in Escherichia coli assessed as N-formylkynurenine formation at 100 uM using L-tryptophan as substrate measured after 180 mins by UV absorbance based assay; how it was run: as §2
[11] = molecular target: T1, Indoleamine 2,3-dioxygenase 1; assay: Inhibition of recombinant human N-terminus IDO1 expressed in Escherichia coli assessed as N-formylkynurenine formation using L-tryptophan as substrate measured after 180 mins by UV absorbance based assay; how it was run: as §1
Target sequence in this assay (P14902 whole entry): as the sequence (P14902 whole entry, looked up) above

[12] = molecular target: T1, Indoleamine 2,3-dioxygenase 1; assay: Inhibition of recombinant human N-terminus IDO1 expressed in Escherichia coli assessed as residual activity at -8.8 log[compound]/M using L-tryptophan as substrate measured after 180 mins by UV absorbance based assay relative to control; how it was run: as §1
[13] = molecular target: T1, Indoleamine 2,3-dioxygenase 1; assay: Inhibition of recombinant human N-terminus IDO1 expressed in Escherichia coli assessed as residual activity at -6.4 log[compound]/M using L-tryptophan as substrate measured after 180 mins by UV absorbance based assay relative to control; how it was run: as §1
[14] = molecular target: T1, Indoleamine 2,3-dioxygenase 1; assay: Inhibition of recombinant human N-terminus IDO1 expressed in Escherichia coli assessed as N-formylkynurenine formation at 1 uM using L-tryptophan as substrate measured after 180 mins by UV absorbance based assay

inhibition [3] [%] | inhibition [10] [%] | inhibition [14] [%] | Compound | further results
70 | 100 | – | Oc1ccc(CNc2cc(Br)cc3[nH]ncc23)cc1 | Activity [1]: 87%; Activity [2]: 88%; Activity [4]: 9%; Activity [5]: 26%; Activity [6]: 71%; Activity [7]: 51%; Activity [8]: 91%; Activity [9]: 91%; IC50 [11]: 5.3 µM; Activity [12]: 92%; Activity [13]: 82%
19 | 68 | – | O=C(O)c1ccc(C(CO)Nc2cc(Br)cc3[nH]ncc23)cc1 (centres undefined) | –
49 to 58 | 91 to 94 | 19 | O=C(O)c1ccc(CNc2cc(Br)cc3[nH]ncc23)cc1 | –
3 | 9 | 3 | O=C(O)c1ccc(CNc2ncnc3[nH]ncc23)cc1 | –
12 | 37 | 3 | O=C(CNc1cc(Br)cc2[nH]ncc12)Nc1ccc(C(=O)O)cc1 | –
1 | 24 | – | O=C(O)c1ccc(CNc2cccc3[nH]ncc23)cc1 | –
31 | 73 | – | O=C(O)c1ccc(C(O)CNc2cc(Br)cc3[nH]ncc23)cc1 (centres undefined) | –
100 | – | – | NS(=O)(=O)NCCNc1nonc1/C(=N/O)Nc1ccc(F)c(Br)c1 | –
5 | 37 | 3 | Cc1nc(NCc2ccc(C(=O)O)cc2)c2cn[nH]c2n1 | –
27 | 79 | – | O=C(O)Cc1ccc(CNc2cc(Br)cc3[nH]ncc23)cc1 | –
42 | 100 | – | Clc1ccc(CNc2cc(Br)cc3[nH]ncc23)cc1 | –
8 | 34 | 4 | O=C(CNc1cc(Br)cc2[nH]ncc12)NC1CCOCC1 | –
41 | 100 | – | Oc1ccccc1CNc1cc(Br)cc2[nH]ncc12 | –
18 | 69 | – | O=C(O)c1ccc(COc2cc(Br)cc3[nH]ncc23)cc1 | –
38 | 88 | – | O=C(O)c1cc(CNc2cc(Br)cc3[nH]ncc23)ccc1O | –
20 | 84 | – | Cc1ccc(CNc2cc(Br)cc3[nH]ncc23)cc1 | –
21 | 74 | – | O=C(O)c1cccc(CNc2cc(Br)cc3[nH]ncc23)c1 | –
5 | 32 | 3 | Cc1nc(NCc2cccc(C(=O)O)c2)c2cn[nH]c2n1 | –
7 | 40 | – | O=C(O)c1cccc(COc2cc(Br)cc3[nH]ncc23)c1 | –
2 | 7 | 2 | O=C(O)c1cccc(CNc2ncnc3[nH]ncc23)c1 | –
37 | 100 | – | Brc1cc(NCc2ccccc2)c2cn[nH]c2c1 | –

— ChEMBL document CHEMBL3864154, “Discovery and preliminary structure-activity relationship of 1H-indazoles with promising indoleamine-2,3-dioxygenase 1 (IDO1) inhibition properties” (Bioorg Med Chem, 2016)
